Results published in ChEMBL document CHEMBL5390270, “Synthesis, anti-inflammatory activity, inverse molecular docking, and acid dissociation constants of new naphthoquinone-thiazole hybrids” (Bioorg Med Chem, 2023).
Active and inactive are the calls of the source. No cut-off for these calls is given here.

What follows are molecules tested on J774.2 (assay: Antiinflammatory activity in LPS-stimulated mouse J774.2 cells assessed as reduction IL-6 production at 5 ug/mL […] by ELISA analysis). Settings: dose 5.0 µg/ml.
Assay type: functional, cell-based
Procedure, shortened: (§1)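 J774.2 macrophages in RPMI 1640 with 10 % FBS, 1 % penicillin/streptomycin and sodium pyruvate, 24-well plates, 37 °C, 5 % CO₂. Cells were stimulated for 1 day with test molecules at 1, 2 and 5 µg/mL plus LPS. SA at 5 µg/mL served as control. Supernatant TNF-α or IL6 was read by sandwich ELISA: biotin-antibody, streptavidin-HRP, TMB, absorbance at 450 nm. N = 3.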

SMILES | Activity
NC1=C(n2c(-c3ccc(Br)cc3)cs/c2=N\C(=O)c2ccc(Cl)c([N+](=O)[O-])c2)C(=O)c2ccccc2C1=O | Active

These molecules were tested on J774.2 (assay: Antiinflammatory activity in LPS-stimulated mouse J774.2 cells assessed as reduction in TNF-alpha level at 1 to 5 ug/mL incubated for 12 hrs by ELISA analysis). Settings: dose 1-5 µg/ml, time 24.0 hrs, in the assay text read “24 hrs” for “12 hrs”.
Assay type: functional, cell-based
Procedure, shortened: as §1

SMILES | Activity
NC1=C(n2c(-c3ccc(Br)cc3)cs/c2=N\C(=O)c2ccc([N+](=O)[O-])cc2)C(=O)c2ccccc2C1=O | Active
NC1=C(n2c(-c3ccc(Cl)cc3)cs/c2=N\C(=O)c2ccc([N+](=O)[O-])cc2)C(=O)c2ccccc2C1=O | Active
NC1=C(n2c(-c3ccccc3)cs/c2=N\C(=O)c2ccc([N+](=O)[O-])cc2)C(=O)c2ccccc2C1=O | inactive
NC1=C(n2c(-c3ccc(F)cc3)cs/c2=N\C(=O)c2ccc([N+](=O)[O-])cc2)C(=O)c2ccccc2C1=O | Active

Each molecule was assayed on J774.2 (assay: Antiinflammatory activity in LPS-stimulated mouse J774.2 cells assessed as reduction in IL-6 production at 1 to 5 ug/ml […] by ELISA analysis). Settings: dose 1-5 µg/ml.
Assay type: functional, cell-based
Procedure, shortened: as §1

SMILES | Activity
NC1=C(n2c(-c3ccccc3)cs/c2=N\C(=O)c2ccc(Cl)c([N+](=O)[O-])c2)C(=O)c2ccccc2C1=O | Active
NC1=C(n2c(-c3ccc(Br)cc3)cs/c2=N\C(=O)c2cccc([N+](=O)[O-])c2)C(=O)c2ccccc2C1=O | Active

These molecules were tested on J774.2 (assay: Antiinflammatory activity in mouse J774.2 cells assessed as reduction in IL-6 production at 1 to 5 ug/mL […] by ELISA analysis). Settings: dose 1-5 µg/ml.
Assay type: functional, cell-based
Procedure, shortened: (§2)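 J774.2 macrophages were cultured in RPMI 1640 with 10 % FBS, antibiotics and sodium pyruvate at 37 °C, 5 % CO₂. Cells received molecules at 1, 2 and 5 µg/mL for 1 day without LPS. Supernatant TNF-α or IL6 was quantified by sandwich ELISA with TMB read-out at 450 nm. N = 3.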

SMILES | Activity
NC1=C(n2c(-c3ccc(Br)cc3)cs/c2=N\C(=O)c2ccc([N+](=O)[O-])cc2)C(=O)c2ccccc2C1=O | inactive
NC1=C(n2c(-c3ccc(Cl)cc3)cs/c2=N\C(=O)c2cccc([N+](=O)[O-])c2)C(=O)c2ccccc2C1=O | inactive
NC1=C(n2c(-c3ccccc3)cs/c2=N\C(=O)c2ccc(Cl)c([N+](=O)[O-])c2)C(=O)c2ccccc2C1=O | inactive
NC1=C(n2c(-c3ccc(Br)cc3)cs/c2=N\C(=O)c2ccc(Cl)c([N+](=O)[O-])c2)C(=O)c2ccccc2C1=O | inactive
NC1=C(n2c(-c3ccc(Br)cc3)cs/c2=N\C(=O)c2cccc([N+](=O)[O-])c2)C(=O)c2ccccc2C1=O | inactive
NC1=C(n2c(-c3ccc(Cl)cc3)cs/c2=N\C(=O)c2ccc([N+](=O)[O-])cc2)C(=O)c2ccccc2C1=O | inactive
NC1=C(n2c(-c3ccccc3)cs/c2=N\C(=O)c2ccc([N+](=O)[O-])cc2)C(=O)c2ccccc2C1=O | inactive
NC1=C(n2c(-c3ccc(F)cc3)cs/c2=N\C(=O)c2ccc([N+](=O)[O-])cc2)C(=O)c2ccccc2C1=O | inactive
NC1=C(n2c(-c3ccccc3)cs/c2=N\C(=O)c2cccc([N+](=O)[O-])c2)C(=O)c2ccccc2C1=O | inactive
NC1=C(n2c(-c3ccc(F)cc3)cs/c2=N\C(=O)c2ccc(Cl)c([N+](=O)[O-])c2)C(=O)c2ccccc2C1=O | inactive
NC1=C(n2c(-c3ccc(Cl)cc3)cs/c2=N\C(=O)c2ccc(Cl)c([N+](=O)[O-])c2)C(=O)c2ccccc2C1=O | inactive
NC1=C(n2c(-c3ccc(F)cc3)cs/c2=N\C(=O)c2cccc([N+](=O)[O-])c2)C(=O)c2ccccc2C1=O | inactive

These molecules were tested on J774.2 (assay: Antiproliferative activity against LPS-stimulated mouse J774.2 cells assessed as reduction in cell viability at 1 to 5 ug/mL incubated for 1 day by trypan blue staining analysis). Settings: dose 1-5 µg/ml.
Assay type: functional, cell-based
Procedure, shortened: (§3)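 J774.2 macrophages in RPMI 1640 with 10 % FBS, antibiotics and sodium pyruvate, 37 °C, 5 % CO₂. Cells were exposed for 1 day to molecules at 1, 2 and 5 µg/mL with or without LPS, with SA at 5 µg/mL as control. Supernatants were removed, cells washed in PBS, then counted with trypan blue to give viability. N = 3.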

SMILES | Activity
NC1=C(n2c(-c3ccc(Br)cc3)cs/c2=N\C(=O)c2ccc([N+](=O)[O-])cc2)C(=O)c2ccccc2C1=O | inactive
NC1=C(n2c(-c3ccc(Cl)cc3)cs/c2=N\C(=O)c2cccc([N+](=O)[O-])c2)C(=O)c2ccccc2C1=O | inactive
NC1=C(n2c(-c3ccccc3)cs/c2=N\C(=O)c2ccc(Cl)c([N+](=O)[O-])c2)C(=O)c2ccccc2C1=O | inactive
NC1=C(n2c(-c3ccc(Br)cc3)cs/c2=N\C(=O)c2ccc(Cl)c([N+](=O)[O-])c2)C(=O)c2ccccc2C1=O | inactive
NC1=C(n2c(-c3ccc(Br)cc3)cs/c2=N\C(=O)c2cccc([N+](=O)[O-])c2)C(=O)c2ccccc2C1=O | inactive
NC1=C(n2c(-c3ccc(Cl)cc3)cs/c2=N\C(=O)c2ccc([N+](=O)[O-])cc2)C(=O)c2ccccc2C1=O | inactive
NC1=C(n2c(-c3ccccc3)cs/c2=N\C(=O)c2ccc([N+](=O)[O-])cc2)C(=O)c2ccccc2C1=O | inactive
NC1=C(n2c(-c3ccc(F)cc3)cs/c2=N\C(=O)c2ccc([N+](=O)[O-])cc2)C(=O)c2ccccc2C1=O | inactive
NC1=C(n2c(-c3ccccc3)cs/c2=N\C(=O)c2cccc([N+](=O)[O-])c2)C(=O)c2ccccc2C1=O | inactive
NC1=C(n2c(-c3ccc(F)cc3)cs/c2=N\C(=O)c2ccc(Cl)c([N+](=O)[O-])c2)C(=O)c2ccccc2C1=O | inactive
NC1=C(n2c(-c3ccc(Cl)cc3)cs/c2=N\C(=O)c2ccc(Cl)c([N+](=O)[O-])c2)C(=O)c2ccccc2C1=O | inactive
NC1=C(n2c(-c3ccc(F)cc3)cs/c2=N\C(=O)c2cccc([N+](=O)[O-])c2)C(=O)c2ccccc2C1=O | inactive

The molecules below were run on J774.2 (assay: Antiinflammatory activity in mouse J774.2 cells assessed as reduction in TNF-alpha level at 1 to 5 ug/mL […] by ELISA analysis). Settings: dose 1-5 µg/ml.
Assay type: functional, cell-based
Procedure, shortened: as §2

SMILES | Activity
NC1=C(n2c(-c3ccc(Br)cc3)cs/c2=N\C(=O)c2ccc([N+](=O)[O-])cc2)C(=O)c2ccccc2C1=O | inactive
NC1=C(n2c(-c3ccc(Cl)cc3)cs/c2=N\C(=O)c2cccc([N+](=O)[O-])c2)C(=O)c2ccccc2C1=O | inactive
NC1=C(n2c(-c3ccccc3)cs/c2=N\C(=O)c2ccc(Cl)c([N+](=O)[O-])c2)C(=O)c2ccccc2C1=O | inactive
NC1=C(n2c(-c3ccc(Br)cc3)cs/c2=N\C(=O)c2ccc(Cl)c([N+](=O)[O-])c2)C(=O)c2ccccc2C1=O | inactive
NC1=C(n2c(-c3ccc(Br)cc3)cs/c2=N\C(=O)c2cccc([N+](=O)[O-])c2)C(=O)c2ccccc2C1=O | inactive
NC1=C(n2c(-c3ccc(Cl)cc3)cs/c2=N\C(=O)c2ccc([N+](=O)[O-])cc2)C(=O)c2ccccc2C1=O | inactive
NC1=C(n2c(-c3ccccc3)cs/c2=N\C(=O)c2ccc([N+](=O)[O-])cc2)C(=O)c2ccccc2C1=O | inactive
NC1=C(n2c(-c3ccc(F)cc3)cs/c2=N\C(=O)c2ccc([N+](=O)[O-])cc2)C(=O)c2ccccc2C1=O | inactive
NC1=C(n2c(-c3ccccc3)cs/c2=N\C(=O)c2cccc([N+](=O)[O-])c2)C(=O)c2ccccc2C1=O | inactive
NC1=C(n2c(-c3ccc(F)cc3)cs/c2=N\C(=O)c2ccc(Cl)c([N+](=O)[O-])c2)C(=O)c2ccccc2C1=O | inactive
NC1=C(n2c(-c3ccc(Cl)cc3)cs/c2=N\C(=O)c2ccc(Cl)c([N+](=O)[O-])c2)C(=O)c2ccccc2C1=O | inactive
NC1=C(n2c(-c3ccc(F)cc3)cs/c2=N\C(=O)c2cccc([N+](=O)[O-])c2)C(=O)c2ccccc2C1=O | inactive

The molecules below were run on J774.2 (assay: Antiinflammatory activity in LPS-stimulated mouse J774.2 cells assessed as reduction in IL-6 production at 1 ug/ml incubated for […] by ELISA analysis). Settings: dose 1.0 µg/ml.
Assay type: functional, cell-based
Procedure, shortened: as §1

SMILES | Activity
NC1=C(n2c(-c3ccc(Cl)cc3)cs/c2=N\C(=O)c2ccc(Cl)c([N+](=O)[O-])c2)C(=O)c2ccccc2C1=O | inactive

What follows are molecules tested on J774.2 (assay: Antiinflammatory activity in LPS-stimulated mouse J774.2 cells assessed as reduction in IL-6 production at 2 to 5 ug/ml […] by ELISA analysis). Settings: dose 2-5 µg/ml.
Assay type: functional, cell-based
Procedure, shortened: as §1

SMILES | Activity
NC1=C(n2c(-c3ccc(Cl)cc3)cs/c2=N\C(=O)c2cccc([N+](=O)[O-])c2)C(=O)c2ccccc2C1=O | Active

Each molecule was assayed on J774.2 (assay: Antiproliferative activity against LPS-stimulated mouse J774.2 cells assessed as reduction in cell viability at 1 to 5 ug/mL incubated for 1 day in presence of LPS by trypan blue staining analysis). Settings: dose 1-5 µg/ml.
Assay type: functional, cell-based
Procedure, shortened: as §3

SMILES | Activity
NC1=C(n2c(-c3ccc(Br)cc3)cs/c2=N\C(=O)c2ccc([N+](=O)[O-])cc2)C(=O)c2ccccc2C1=O | inactive
NC1=C(n2c(-c3ccc(Cl)cc3)cs/c2=N\C(=O)c2cccc([N+](=O)[O-])c2)C(=O)c2ccccc2C1=O | inactive
NC1=C(n2c(-c3ccccc3)cs/c2=N\C(=O)c2ccc(Cl)c([N+](=O)[O-])c2)C(=O)c2ccccc2C1=O | inactive
NC1=C(n2c(-c3ccc(Br)cc3)cs/c2=N\C(=O)c2ccc(Cl)c([N+](=O)[O-])c2)C(=O)c2ccccc2C1=O | inactive
NC1=C(n2c(-c3ccc(Br)cc3)cs/c2=N\C(=O)c2cccc([N+](=O)[O-])c2)C(=O)c2ccccc2C1=O | inactive
NC1=C(n2c(-c3ccc(Cl)cc3)cs/c2=N\C(=O)c2ccc([N+](=O)[O-])cc2)C(=O)c2ccccc2C1=O | inactive
NC1=C(n2c(-c3ccccc3)cs/c2=N\C(=O)c2ccc([N+](=O)[O-])cc2)C(=O)c2ccccc2C1=O | inactive
NC1=C(n2c(-c3ccc(F)cc3)cs/c2=N\C(=O)c2ccc([N+](=O)[O-])cc2)C(=O)c2ccccc2C1=O | inactive
NC1=C(n2c(-c3ccccc3)cs/c2=N\C(=O)c2cccc([N+](=O)[O-])c2)C(=O)c2ccccc2C1=O | inactive
NC1=C(n2c(-c3ccc(F)cc3)cs/c2=N\C(=O)c2ccc(Cl)c([N+](=O)[O-])c2)C(=O)c2ccccc2C1=O | inactive
NC1=C(n2c(-c3ccc(Cl)cc3)cs/c2=N\C(=O)c2ccc(Cl)c([N+](=O)[O-])c2)C(=O)c2ccccc2C1=O | inactive
NC1=C(n2c(-c3ccc(F)cc3)cs/c2=N\C(=O)c2cccc([N+](=O)[O-])c2)C(=O)c2ccccc2C1=O | inactive

What follows are molecules tested on J774.2 (assay: Antiinflammatory activity in LPS-stimulated mouse J774.2 cells assessed as reduction in TNF-alpha level at 5 ug/mL incubated for 12 hrs by ELISA analysis). Settings: dose 5.0 µg/ml, time 24.0 hrs, in the assay text read “24 hrs” for “12 hrs”.
Assay type: functional, cell-based
Procedure, shortened: as §1

SMILES | Activity
NC1=C(n2c(-c3ccc(Cl)cc3)cs/c2=N\C(=O)c2cccc([N+](=O)[O-])c2)C(=O)c2ccccc2C1=O | Active
NC1=C(n2c(-c3ccccc3)cs/c2=N\C(=O)c2cccc([N+](=O)[O-])c2)C(=O)c2ccccc2C1=O | Active

Each molecule was assayed on J774.2 (assay: Antiinflammatory activity in LPS-stimulated mouse J774.2 cells assessed as reduction IL-6 production at 2 to 5 ug/mL incubated for […] by ELISA analysis). Settings: dose 2-5 µg/ml.
Assay type: functional, cell-based
Procedure, shortened: as §1

SMILES | Activity
NC1=C(n2c(-c3ccc(Cl)cc3)cs/c2=N\C(=O)c2ccc(Cl)c([N+](=O)[O-])c2)C(=O)c2ccccc2C1=O | Active

What follows are molecules tested on J774.2 (assay: Antiinflammatory activity in LPS-stimulated mouse J774.2 cells assessed as reduction in TNF-alpha level at 1 to 2 ug/mL […] by ELISA analysis). Settings: dose 1-2 µg/ml.
Assay type: functional, cell-based
Procedure, shortened: as §1

SMILES | Activity
NC1=C(n2c(-c3ccccc3)cs/c2=N\C(=O)c2cccc([N+](=O)[O-])c2)C(=O)c2ccccc2C1=O | inactive
